{
  "source": "the EternaBench riboswitch data",
  "system": "MS2 coat protein",
  "experiment": "apparent Kd, MS2 coat protein; higher = weaker binding; RNA-MaP array",
  "procedure,_shortened": "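Incubations were done at room temperature with fluorescently labeled MS2 coat protein at 1.5 nM to 3 μM and designed RNAs transcribed on an Illumina sequencing chip from sequenced DNA templates, with or without input ligand. Apparent Kd is the median of binding curves fitted for each cluster. Designs with fewer than 10 measured clusters were excluded.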",
  "key": {"[1]": {"settings": "designed as: OFF switch for flavin mononucleotide, no ligand"}, "[2]": {"settings": "ligand present: flavin mononucleotide, designed as: OFF switch for flavin mononucleotide"}, "[3]": {"settings": "designed as: ON switch for flavin mononucleotide, no ligand"}, "[4]": {"settings": "ligand present: flavin mononucleotide, designed as: ON switch for flavin mononucleotide"}, "[5]": {"settings": "designed as: OFF switch for tryptophan, no ligand"}, "[6]": {"settings": "ligand present: tryptophan, designed as: OFF switch for tryptophan"}, "[7]": {"settings": "designed as: OFF switch for theophylline, no ligand"}, "[8]": {"settings": "ligand present: theophylline, designed as: OFF switch for theophylline"}, "[9]": {"settings": "designed as: ON switch for theophylline, no ligand"}, "[10]": {"settings": "ligand present: theophylline, designed as: ON switch for theophylline"}},
  "data": [
    {"sequence": "AUUAUGUAAGGAUAUCGAGAAAUAAAGAAUCUAGUCAGCCACGAGAAGGAACAUGAGGAUCACCCAUGUGGAUA", "values": [
      {"measurement": "apparent Kd", "setting": "[1]", "value": 13.8, "unit": "nM"},
      {"measurement": "apparent Kd", "setting": "[2]", "value": 12.2, "unit": "nM"}
    ]},
    {"sequence": "AAUUUUAUGAAAGGAUAUGUGUGCUGGUCCAUCACAGAAGGUUCAAGGAGAUGGAUAUAACGACAUGAGGAUCACCCAUGUGCU", "values": [
      {"measurement": "apparent Kd", "setting": "[3]", "value": 32, "unit": "nM"},
      {"measurement": "apparent Kd", "setting": "[4]", "value": 22.1, "unit": "nM"}
    ]},
    {"sequence": "AUAAAACAUGAGGAUCACCCAUGUAUAGAAAGCGCAGGAUAUAGGUGAUCAUAGUACUAUCAAGAAGGGCGGAACC", "values": [
      {"measurement": "apparent Kd", "setting": "[3]", "value": 217, "unit": "nM"},
      {"measurement": "apparent Kd", "setting": "[4]", "value": 184, "unit": "nM"}
    ]},
    {"sequence": "GUACGGUUCCAAGGAUAUGAUAGGUGACAUGAGGAUCACCCAUGUGCCGGUGGUGGGAGCGAGGAUCAGAAGGUGGCCAGCGGU", "values": [
      {"measurement": "apparent Kd", "setting": "[3]", "value": 60, "unit": "nM"},
      {"measurement": "apparent Kd", "setting": "[4]", "value": 45.4, "unit": "nM"}
    ]},
    {"sequence": "CGGUUACUAGGAUAUACAUGAGGAUCACCCAUGUGACCUCCCGUCACGCGUGUACUGGGUAGAAGGAGUCAGGU", "values": [
      {"measurement": "apparent Kd", "setting": "[1]", "value": 24.8, "unit": "nM"},
      {"measurement": "apparent Kd", "setting": "[2]", "value": 34.8, "unit": "nM"}
    ]},
    {"sequence": "CAAGAGUUGUACAUUGUGAGGCGUCGGGAACGAGGACCGGUACGGCCGCCACUCGAAAAUUAACAUGAGGAUCACCCAUGUACAC", "values": [
      {"measurement": "apparent Kd", "setting": "[5]", "value": 70.8, "unit": "nM"},
      {"measurement": "apparent Kd", "setting": "[6]", "value": 47.7, "unit": "nM"}
    ]},
    {"sequence": "AACGAUUAAUCGGCCGCCACUCACAUGAGGAUCACCCAUGUUGUUCUUCCAGGUGGUUCUGUUCCGAGGACCGGGAUUCCGUCCU", "values": [
      {"measurement": "apparent Kd", "setting": "[5]", "value": 55.1, "unit": "nM"},
      {"measurement": "apparent Kd", "setting": "[6]", "value": 57.5, "unit": "nM"}
    ]},
    {"sequence": "CAGUGCGACUCAGGAUAUCAGAACACUAAGGCGUGAGAAGGGAGAACGACACAUGAGGAUCACCCAUGUUAGAGGGAAUGCAUG", "values": [
      {"measurement": "apparent Kd", "setting": "[1]", "value": 37.6, "unit": "nM"},
      {"measurement": "apparent Kd", "setting": "[2]", "value": 43.7, "unit": "nM"}
    ]},
    {"sequence": "GAGCUCCACAAGAAGGGCCGUUGCCCAUGGAAGGACGGCACAUGAGGAUCACCCAUGUUGGCAGGGCAGGAUAUUGCAUUUAUU", "values": [
      {"measurement": "apparent Kd", "setting": "[1]", "value": 26, "unit": "nM"},
      {"measurement": "apparent Kd", "setting": "[2]", "value": 82.8, "unit": "nM"}
    ]},
    {"sequence": "GGUUGACCUGAGGAACAUGAGGAUCACCCAUGUGUUAGCGGAAAGGAUAUUCGAUUGCACGUUAAGAAGAAGGUUCCAACGUUA", "values": [
      {"measurement": "apparent Kd", "setting": "[3]", "value": 14.4, "unit": "nM"},
      {"measurement": "apparent Kd", "setting": "[4]", "value": 15.8, "unit": "nM"}
    ]},
    {"sequence": "GCAAAGUGAUCGGCCGCCACUGCAAUGCUUAAUGGAGGUCCACAUGAGGAUCACCCAUGUCUUCCCAGGACCGGGAUCUCGAGUU", "values": [
      {"measurement": "apparent Kd", "setting": "designed as: ON switch for tryptophan, no ligand", "value": 60.7, "unit": "nM"},
      {"measurement": "apparent Kd", "setting": "ligand present: tryptophan, designed as: ON switch for tryptophan", "value": 66.9, "unit": "nM"}
    ]},
    {"sequence": "AAGUCAGGAGGCGAUACCAGUUACGACAUGGCCAGUUACAUGAGGAUCACCCAUGUGCGGAACCCUUGGCAGCGCUUACAUCGCU", "values": [
      {"measurement": "apparent Kd", "setting": "[7]", "value": 23.1, "unit": "nM"},
      {"measurement": "apparent Kd", "setting": "[8]", "value": 165, "unit": "nM"}
    ]},
    {"sequence": "CACCCUAAAGGAUAUACAGCAUAGAAAACGGGUAAGUCUAAACAUGAGGAUCACCCAUGUAGAAGGUUAGAAUU", "values": [
      {"measurement": "apparent Kd", "setting": "[1]", "value": 14.8, "unit": "nM"},
      {"measurement": "apparent Kd", "setting": "[2]", "value": 14.5, "unit": "nM"}
    ]},
    {"sequence": "GAUUGAGUUCUAGGAUAUCCAGAGCGGCGUGGGACAUGAGGAUCACCCAUGUGCUCUAUGAUCAUGGAGAAGGAGAACCCCGUU", "values": [
      {"measurement": "apparent Kd", "setting": "[1]", "value": 37.3, "unit": "nM"},
      {"measurement": "apparent Kd", "setting": "[2]", "value": 46, "unit": "nM"}
    ]},
    {"sequence": "AACGACAUGAGGAUCACCCAUGUAUACGACCGAAGUGUACGGUAGGAUAUCGACAGCAUAGAUAACGAGAAGGACCCUUUUGGA", "values": [
      {"measurement": "apparent Kd", "setting": "[3]", "value": 18.1, "unit": "nM"},
      {"measurement": "apparent Kd", "setting": "[4]", "value": 11.8, "unit": "nM"}
    ]},
    {"sequence": "UCACUUGUCUAGAAGGGUCGGCACAUGAGGAUCACCCAUGUAAAUGGCUGGUUCAAAUAAUUUUGACAGGAUAUAGAGAGCACU", "values": [
      {"measurement": "apparent Kd", "setting": "[1]", "value": 16.6, "unit": "nM"},
      {"measurement": "apparent Kd", "setting": "[2]", "value": 50.4, "unit": "nM"}
    ]},
    {"sequence": "UGUUUGGCUUCCUUUACAUGAGGAUCACCCAUGUUAUGUAAUUAGGAUAUCCAUGUGAGAUGGUUGGAGAAGGAAUGCAUGACG", "values": [
      {"measurement": "apparent Kd", "setting": "[1]", "value": 27, "unit": "nM"},
      {"measurement": "apparent Kd", "setting": "[2]", "value": 33, "unit": "nM"}
    ]},
    {"sequence": "AAAUAAUCUAGUCCACAAUGUGACUCAGAUACCAGUGCAAAGCUACACCCUUGGCAGCUGGUUACAUGAGGAUCACCCAUGUCGU", "values": [
      {"measurement": "apparent Kd", "setting": "[7]", "value": 47.6, "unit": "nM"},
      {"measurement": "apparent Kd", "setting": "[8]", "value": 116, "unit": "nM"}
    ]},
    {"sequence": "AGCGUUGCAGAGAAGGCGGUAUGAGUUACGCUCUCACACAUGAGGAUCACCCAUGUAAUGACGUCCGAGGAUAUCUCACAACUC", "values": [
      {"measurement": "apparent Kd", "setting": "[1]", "value": 5.47, "unit": "nM"},
      {"measurement": "apparent Kd", "setting": "[2]", "value": 5.81, "unit": "nM"}
    ]},
    {"sequence": "AUGCGCUAUAUGGAUACCAGUAUGAUAAUUGACAUGAGGAUCACCCAUGUGAGCUCUACCUACCCUUGGCAGCCAACCCUAUUUG", "values": [
      {"measurement": "apparent Kd", "setting": "[9]", "value": 21.9, "unit": "nM"},
      {"measurement": "apparent Kd", "setting": "[10]", "value": 22.9, "unit": "nM"}
    ]},
    {"sequence": "GAUAGUCCCAAGGAUAUGUGGGUUUUAUCUUCUACAGAAGGUGGGACAUGAGGAUCACCCAUGUUGCGGCGAGG", "values": [
      {"measurement": "apparent Kd", "setting": "[1]", "value": 26.8, "unit": "nM"},
      {"measurement": "apparent Kd", "setting": "[2]", "value": 261, "unit": "nM"}
    ]},
    {"sequence": "AAAAUCUGGUGAGGAUAUUGUUGAUGAUACAAACAAGAAGGCACGUUGACAUAGCGGGACAACAUGAGGAUCACCCAUGUCACU", "values": [
      {"measurement": "apparent Kd", "setting": "[1]", "value": 46.6, "unit": "nM"},
      {"measurement": "apparent Kd", "setting": "[2]", "value": 42.1, "unit": "nM"}
    ]},
    {"sequence": "GUCUUGUAAGGAUAUGAUCAGUAGGAAAGAUGGCAGCAUCAUCAGAAGGUACAUGAGGAUCACCCAUGUUGUGA", "values": [
      {"measurement": "apparent Kd", "setting": "[1]", "value": 17, "unit": "nM"},
      {"measurement": "apparent Kd", "setting": "[2]", "value": 22.9, "unit": "nM"}
    ]},
    {"sequence": "AGAAAUGUAUUAGGAUAUUGGCGCGUAUUACGACAAGAAGGAAUACAUGAGGAUCACCCAUGUAACCCGCUCCGCGGUCCAUGG", "values": [
      {"measurement": "apparent Kd", "setting": "[1]", "value": 101, "unit": "nM"},
      {"measurement": "apparent Kd", "setting": "[2]", "value": 64.3, "unit": "nM"}
    ]},
    {"sequence": "GUGAUACUUGGAGGAUAUGCUUUCACCUGGUACUCUAUUACAGUGACAUGAGGAUCACCCAUGUAGCAGAAGGCCAGUCAUCGA", "values": [
      {"measurement": "apparent Kd", "setting": "[3]", "value": 18.8, "unit": "nM"},
      {"measurement": "apparent Kd", "setting": "[4]", "value": 9.73, "unit": "nM"}
    ]},
    {"sequence": "UCUUCGUUGGCGUCACAAUUCAUGCAAUGCCGAGGACCGGUACGGCCGCCACUCGGACUAAUACAUGAGGAUCACCCAUGUCGUG", "values": [
      {"measurement": "apparent Kd", "setting": "[5]", "value": 123, "unit": "nM"},
      {"measurement": "apparent Kd", "setting": "[6]", "value": 102, "unit": "nM"}
    ]},
    {"sequence": "ACGAGACGUCUGGAUACCAGCCCAGCGAUAAACAUGAGGAUCACCCAUGUCAAACCACCCGGCCCUUGGCAGCCACGUACCUCAC", "values": [
      {"measurement": "apparent Kd", "setting": "[9]", "value": 14.5, "unit": "nM"},
      {"measurement": "apparent Kd", "setting": "[10]", "value": 10, "unit": "nM"}
    ]}
  ]
}
